ChEMBL document CHEMBL4732169, “Design and synthesis of mycobacterial pks13 inhibitors: Conformationally rigid tetracyclic molecules” (Eur J Med Chem, 2021)
Converted amounts (≈) assume the structure as drawn.

Columns and labels:
Type in all cases: functional
[1] = system: Mycobacterium tuberculosis; experiment: Antitubercular activity against isoniazid/rifampin/levofloxacin/ofloxacin/kanamycin extensively drug resistance Mycobacterium tuberculosis TF274 XDR by MABA assay
In short: (§1)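 Microplate alamar blue assay (MABA) against each Mtb strain, either H37Rv or a clinical isolate (drug-susceptible, MDR or XDR). MIC taken as the lowest concentration giving at least 90% reduction of the bacterial growth signal. Each value is the average of three individual measurements.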

[2] = system: Mycobacterium tuberculosis; experiment: Antitubercular activity against isoniazid/rifampin resistance Mycobacterium tuberculosis KZN494 by MABA assay; in short: as §1
[3] = system: Mycobacterium tuberculosis; experiment: Antitubercular activity against multi drug resistance Mycobacterium tuberculosis V2475 by MABA assay; in short: as §1
[4] = system: Mycobacterium tuberculosis; experiment: Antitubercular activity against extensively drug resistance Mycobacterium tuberculosis R506 XDR by MABA; in short: as §1

SMILES | MIC=<90 [1] | MIC=<90 [2] | MIC=<90 [3] | MIC=<90 [4]
O=c1[nH]c2cc(O)ccc2c2oc3ccc(O)c(CN4CCCCC4)c3c12 | 0.0156 mg/L (≈ 0.0428 µM) | 0.0313 mg/L (≈ 0.0859 µM) | 0.0625 mg/L (≈ 0.172 µM) | 0.0156 mg/L (≈ 0.0428 µM)
NNC(=O)c1ccncc1 [ISONIAZID] | 8 mg/L (≈ 58.3 µM) | 16 mg/L (≈ 117 µM) | 16 mg/L (≈ 117 µM) | 8 mg/L (≈ 58.3 µM)
NC[C@H]1O[C@H](O[C@H]2[C@H](O)[C@@H](O[C@H]3O[C@H](CO)[C@@H](O)[C@H](N)[C@H]3O)[C@H](N)C[C@@H]2N)[C@H](O)[C@@H](O)[C@@H]1O [KANAMYCIN] | >128 mg/L | 2 mg/L (≈ 4.13 µM) | 2 mg/L (≈ 4.13 µM) | >128 mg/L
C[C@H]1COc2c(N3CCN(C)CC3)c(F)cc3c(=O)c(C(=O)O)cn1c23.C[C@H]1COc2c(N3CCN(C)CC3)c(F)cc3c(=O)c(C(=O)O)cn1c23.O [LEVOFLOXACIN] | 1 mg/L | – | – | 2 mg/L
CC1COc2c(N3CCN(C)CC3)c(F)cc3c(=O)c(C(=O)O)cn1c23 (configuration not stated) [OFLOXACIN] | 8 mg/L (≈ 22.1 µM) | 0.5 mg/L (≈ 1.38 µM) | 0.5 mg/L (≈ 1.38 µM) | 4 mg/L (≈ 11.1 µM)
CO[C@H]1/C=C/O[C@@]2(C)Oc3c(C)c(O)c4c(O)c(c(/C=N/N5CCN(C)CC5)c(O)c4c3C2=O)NC(=O)/C(C)=C\C=C\[C@H](C)[C@H](O)[C@@H](C)[C@@H](O)[C@@H](C)[C@H](OC(C)=O)[C@@H]1C [RIFAMPIN] | >128 mg/L | 128 mg/L (≈ 156 µM) | 4 mg/L (≈ 4.86 µM) | >128 mg/L
